For the data set, the system named is xenograft tumors of murine glioma GL261 cells. Put plainly: GL261 xenograft tumor model. Format: in vivo, C57BL/6 mice. An outline of the steps:
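About 3 × 10⁶ GL261 cells implanted subcutaneously at the left scapula of male C57BL/6 mice (6–8 weeks). At 100–300 mm³, mice randomized (n = 7/group). Vehicle (0.5% methylcellulose) oral daily. TMZ 100 mg/kg oral every 2 days, alone or with 50 mg/kg. Endpoint: tumour weight; body weight; CD31 immunohistochemistry (1:200) on 4 μm paraffin sections.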

With `Cn1nnc2c(C(N)=O)ncn2c1=O` [TMZ, temozolomide], the body weight entry (GL261 xenograft mice, vs control (co-treatment vs TMZ group)) was “significantly decreased”. The tumor inhibition rate (TMZ only, 100 mg/kg oral every 2 days) is recorded as 34.15%.

(Values after publication PMC7016295 (Acta Pharmaceutica Sinica. B, 2019).)
